This is an account of results in ChEMBL document CHEMBL5653630, “Activation of the p53-MDM4 regulatory axis defines the anti-tumour response to PRMT5 inhibition through its role in regulating cellular splicing” (Sci Rep, 2018).

Usually GI50 stands for the concentration at which growth is held to half of that of the control.

The target of data set [1] is E3 ubiquitin-protein ligase Mdm2 (Homo sapiens) (UniProt Q00987). Put plainly: In vivo inhibition of PRMT5 in human Z138 cells xenografted in mouse assessed as increase in MDM2 expression at 100 mg/kg, po BID measured for 7 days. The format is functional, organism-based. The settings on record: Z-138, time 7.0 day.
Sequence of E3 ubiquitin-protein ligase Mdm2 (Homo sapiens) (Q00987 whole entry, looked up): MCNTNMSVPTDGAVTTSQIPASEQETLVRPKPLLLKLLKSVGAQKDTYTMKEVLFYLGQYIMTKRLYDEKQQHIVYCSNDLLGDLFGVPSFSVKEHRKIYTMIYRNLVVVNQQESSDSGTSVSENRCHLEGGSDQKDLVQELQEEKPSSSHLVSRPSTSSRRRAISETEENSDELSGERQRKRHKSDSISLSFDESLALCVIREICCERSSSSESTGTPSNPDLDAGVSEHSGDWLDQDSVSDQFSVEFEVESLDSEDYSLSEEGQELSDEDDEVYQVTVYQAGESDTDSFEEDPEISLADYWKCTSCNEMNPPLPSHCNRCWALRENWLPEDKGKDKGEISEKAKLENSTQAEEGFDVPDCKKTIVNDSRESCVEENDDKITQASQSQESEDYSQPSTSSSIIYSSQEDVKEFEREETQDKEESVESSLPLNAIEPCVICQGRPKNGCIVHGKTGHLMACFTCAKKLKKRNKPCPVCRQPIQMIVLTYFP
The nature of data set [2]: Toxicity in mouse assessed as body weight loss at 25 mg/kg, po pretreated for 21 days followed by treatment holiday for 10 days and further compound treatment for 2 weeks starting from day 32 followed by 1 week treatment holiday. The format is organism-based. The settings on record: in vivo, 504 h, time 21 day.
For data set [3], the system named is Z-138. Put plainly: Induction of apoptosis in human Z138 cells assessed as early apoptotic cells incubated for 6 days by annexin-V/FITC propidium iodide staining based flow cytometry analysis. The conditions noted are these: dose 200.0 nM, time 6.0 day. The format is functional, cell-based. For orientation: A flow cytometer gives signals particle by particle.

In data set [4] the test system is Z-138. Put plainly: In vivo inhibition of PRMT5 in human Z138 cells xenografted in po dosed mouse assessed as reduction in SDMA level measured for 7 days. The format is functional, organism-based. The settings on record: dose 0.2-100 mg/kg, time 7.0 day. On the technique in general: In xenograft studies the graft and the host belong to different species.
For data set [5], the system named is Z-138. Put plainly: Induction of cell cycle arrest in human Z138 cells assessed as accumulation of cells at G1 phase cells measured upto 1000 nM by propidium iodide staining based flow cytometric analysis. The data set is classed as functional. The conditions noted are these: time 1-10 day, TDE = time-dependent effect.
In data set [6] the test system is JeKo-1. Put plainly: Induction of cell cycle arrest in human JeKo-1 cells assessed as increase in 2n cell population measured upto 5000 nM measured for 3 days by propidium iodide staining based flow cytometric analysis. The format is functional. The conditions noted are these: time 3.0 day.
Data set [7] relates to JVM-2. Put plainly: Induction of apoptosis in human JVM-2 cells assessed as early apoptotic cells incubated for 6 days by annexin-V/FITC propidium iodide staining based flow cytometry analysis. The format is functional, cell-based. The conditions noted are these: dose <= 5000.0 nM, time 6.0 day.
For data set [8], the system named is KMS-11. Nature of the data set: Antiproliferative activity against human KMS-11 cells assessed as cell growth inhibition incubated for 6 days by celltiter-glo assay. The format is functional. The conditions noted are these: KMS-11, 144 h, time 6 day. The gist of the method:
(§1)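 Cells seeded in 384-well plates at an optimized density and held 24 h. CellTiter-Glo luminescence read at Day 0 and Day 6. Four-parameter fit. gIC50 = midpoint of the growth window between DMSO and T0. Curves required ≥1.5 population doublings.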
For orientation: In ATP-based viability assays light output follows the ATP content of the culture.

The subject of data set [9] is Z-138. Put plainly: Induction of cell cycle arrest in human Z138 cells assessed as increase in 2n cell population measured upto 5000 nM measured for 3 days by propidium iodide staining based flow cytometric analysis. The data set is classed as functional. The conditions noted are these: time 3.0 day.
Data set [10] relates to SW982. Nature of the data set: Antiproliferative activity against human SW982 cells assessed as cell growth inhibition incubated for 10 days. The data set is classed as functional. The conditions noted are these: SW982, 240 h, time 10 day.
Data set [11] relates to DK-MG. Nature of the data set: Antiproliferative activity against human DK-MG cells assessed as cell growth inhibition incubated for 10 days. The data set is classed as functional. The conditions noted are these: 240 h, time 10 day. The method, boiled down:
(§2)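 Outsourced panel run in 384-well plates. Cells were grown in RPMI-1640/10% FBS or a special medium at 37°C, 5% CO2. Compound was added 24 h after seeding as a 10-point, 3.16-fold series in 0.1% DMSO. Medium was refreshed and cells re-dosed at 168 h, with a time-zero plate kept. At 240 h cells were fixed, nuclei stained and imaged. gIC50 is growth midway between untreated and time zero, from a 4-parameter fit.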

The subject of data set [12] is CCF-STTG1. Nature of the data set: Antiproliferative activity against human CCF-STTG1 cells assessed as cell growth inhibition incubated for 10 days. The data set is classed as functional. The settings on record: CCF-STTG1, 240 h, time 10 day. The method, boiled down: (§3)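 Cells kept in RPMI-1640 with 10% FBS, 2 mM L-alanyl-L-glutamine and 1 mM Na pyruvate (or a special medium) at 37°C, 5% CO2. Compound added 24 h after seeding, 10 concentrations in 3.16-fold dilution, 0.1% DMSO final. Medium replaced and cells re-dosed at 168 h; 240 h incubation. Nuclei fixed, dye-stained and imaged. gIC50 = growth midway between untreated and time-zero cell counts, from a 4-parameter fit.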

Data set [13] relates to NCI-H69. Put plainly: Antiproliferative activity against human NCI-H69 cells assessed as cell growth inhibition incubated for 10 days. The format is functional. The conditions noted are these: NCI-H69, 240 h, time 10 day.
In data set [14] the test system is C-4-II. Put plainly: Antiproliferative activity against human C-4-II cells assessed as cell growth inhibition incubated for 10 days. The settings on record: 240 h, time 10 day. The format is functional. The method, boiled down: as §3
The test system of data set [15] is CAPAN-1. Put plainly: Antiproliferative activity against human CAPAN-1 cells assessed as cell growth inhibition incubated for 10 days. The settings on record: CAPAN-1, 240 h, time 10 day. The data set is classed as functional. The gist of the method: as §3
Data set [16] relates to WI-38. Put plainly: Antiproliferative activity against human WI-38 cells assessed as cell growth inhibition incubated for 10 days. The format is functional. The settings on record: WI-38, 240 h, time 10 day.
In data set [17] the test system is RCK8. Nature of the data set: Antiproliferative activity against human RCK8 cells assessed as reduction in cell viability. The format is functional, cell-based.
For data set [18], the system named is SK-N-AS. Nature of the data set: Antiproliferative activity against human SK-N-AS cells assessed as cell growth inhibition incubated for 10 days. The data set is classed as functional. The settings on record: 240 h, time 10 day.
The test system of data set [19] is OVCAR-3. Nature of the data set: Antiproliferative activity against human OVCAR-3 cells assessed as cell growth inhibition incubated for 10 days. The format is functional. The settings on record: OVCAR-3, 240 h, time 10 day.
The test system of data set [20] is BJAB. Put plainly: Antiproliferative activity against human BJAB cells assessed as cell growth inhibition incubated for 6 days by celltiter-glo assay. The data set is classed as functional. The conditions noted are these: 144 h, time 6 day.
For data set [21], the system named is SH-4. Put plainly: Antiproliferative activity against human SH-4 cells assessed as cell growth inhibition incubated for 10 days. The format is functional. The conditions noted are these: SH-4, 240 h, time 10 day.
Data set [22] has as its system SK-OV-3. Nature of the data set: Antiproliferative activity against human SK-OV-3 cells assessed as cell growth inhibition incubated for 10 days. The data set is classed as functional. The settings on record: SK-OV-3, 240 h, time 10 day.
For data set [23], the target named is Protein arginine N-methyltransferase 5 (Homo sapiens) (UniProt O14744). Put plainly: Inhibition of PRMT5 in p53 knockout human Z138 cells effect on p53 expression at 500 nM incubated for 3 to 11 days by Western blot analysis. The format is cell-based. The conditions noted are these: time 3-11 day.
Sequence of Protein arginine N-methyltransferase 5 (Homo sapiens) (O14744 whole entry): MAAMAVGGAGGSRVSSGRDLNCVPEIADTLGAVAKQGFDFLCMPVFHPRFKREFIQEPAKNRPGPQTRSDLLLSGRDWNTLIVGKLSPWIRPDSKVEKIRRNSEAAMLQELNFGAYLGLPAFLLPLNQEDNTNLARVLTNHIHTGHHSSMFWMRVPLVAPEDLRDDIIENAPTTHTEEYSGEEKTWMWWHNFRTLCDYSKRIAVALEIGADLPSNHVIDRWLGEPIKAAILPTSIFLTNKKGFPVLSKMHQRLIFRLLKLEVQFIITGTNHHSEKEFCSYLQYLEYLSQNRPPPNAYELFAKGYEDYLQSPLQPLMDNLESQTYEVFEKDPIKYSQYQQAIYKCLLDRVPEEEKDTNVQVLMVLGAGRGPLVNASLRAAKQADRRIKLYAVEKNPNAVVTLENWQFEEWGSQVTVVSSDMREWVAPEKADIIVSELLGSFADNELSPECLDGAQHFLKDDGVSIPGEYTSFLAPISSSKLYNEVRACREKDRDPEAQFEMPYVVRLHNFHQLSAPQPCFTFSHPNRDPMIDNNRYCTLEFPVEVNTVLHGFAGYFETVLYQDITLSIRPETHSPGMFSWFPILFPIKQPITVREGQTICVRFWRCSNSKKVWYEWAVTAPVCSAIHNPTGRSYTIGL
Data set [24] has as its system CAL-62. Nature of the data set: Antiproliferative activity against human CAL-62 cells assessed as cell growth inhibition incubated for 10 days. The format is functional. The settings on record: CAL-62, 240 h, time 10 day. The method, boiled down: as §3
Data set [25] has as its system HPAF-II. Nature of the data set: Antiproliferative activity against human HPAF-II cells assessed as cell growth inhibition incubated for 10 days. The data set is classed as functional. The settings on record: 240 h, time 10 day. The method, boiled down:
as §2

Data set [26] has as its system T98G. Nature of the data set: Antiproliferative activity against human T98G cells assessed as cell growth inhibition incubated for 10 days. The format is functional. The settings on record: 240 h, time 10 day.
In data set [27] the test system is SNU-16. Nature of the data set: Antiproliferative activity against human SNU-16 cells assessed as cell growth inhibition incubated for 10 days. The data set is classed as functional. The conditions noted are these: SNU-16, 240 h, time 10 day.
The test system of data set [28] is Caov-3 cell line. Put plainly: Antiproliferative activity against human Caov-3 cell line assessed as cell growth inhibition incubated for 10 days. The data set is classed as functional. The settings on record: Caov-3, 240 h, time 10 day. The gist of the method:
as §2

The test system of data set [29] is G-402. Put plainly: Antiproliferative activity against human G-402 cells assessed as cell growth inhibition incubated for 10 days. The format is functional. The settings on record: G-402, 240 h, time 10 day. The method, boiled down:
as §2

The nature of data set [30]: Antiproliferative activity against human Ri-1 cells assessed as cell growth inhibition incubated for 6 days by celltiter-glo assay. The format is functional. The settings on record: Ri-1, 144 h, time 6 day. The gist of the method: as §1
Data set [31] has as its system YAPC. Put plainly: Antiproliferative activity against human YAPC cells assessed as cell growth inhibition incubated for 10 days. The format is functional. The conditions noted are these: 240 h, time 10 day.
The test system of data set [32] is U-266. Nature of the data set: Antiproliferative activity against human U266B1 cells assessed as cell growth inhibition incubated for 10 days. The format is functional. The conditions noted are these: U-266, 240 h, time 10 day.
Data set [33] has as its system SK-N-FI. Nature of the data set: Antiproliferative activity against human SK-N-FI cells assessed as cell growth inhibition incubated for 10 days. The settings on record: 240 h, time 10 day. The format is functional.
Data set [34] concerns MEG-01. Put plainly: Antiproliferative activity against human MEG-01 cells assessed as cell growth inhibition incubated for 10 days. The format is functional. The settings on record: MEG-01, 240 h, time 10 day.

The source made the active and inactive calls. The calls are words filed in the database; no cut-off is given here.

With `CC(=O)N1CCC(Nc2cc(C(=O)NC[C@H](O)CN3CCc4ccccc4C3)ncn2)CC1` [PEMRAMETOSTAT], the inhibition result in data set [1] was “Active”. Also, the Activity result is “Non-Toxic” in data set [2], “Dose-Dependent Effect” in data set [3], “Tde” in data set [5] and “Dose-Dependent Effect” in data set [7]. Moreover, the inhibition result in [4] was “Dose-Dependent Effect”. For the same molecule, the result in [6] was inactive. For the same molecule, in data set [8], the GI50 is 66 nM. Also, the result in data set [9] was Active.

As to `O=C(NC[C@H](O)CN1CCc2ccccc2C1)c1ccnc(NC2CCC2)c1`, the GI50 in data set [10] came to 56.7 nM; in [11], 89.5 nM; in data set [12] it was 115 nM; in [13], 144 nM; in data set [14], 266 nM; in data set [15], 370 nM. For the same molecule, the GI50 in data set [16] was 18.5 nM; in data set [18] it was 31.9 nM; in data set [19], 51.4 nM; in [20], 3100 nM; in data set [21], 75.2 nM; in data set [22], 52.6 nM. Besides, the GI50 in data set [24] is 253 nM; in data set [25] it was 154 nM; in [26] it was 27.3 nM; in [27], 34.4 nM; in data set [28], 298 nM; in [29], 99.7 nM. Besides, the GI50 in [30] was found to be 68 nM; in data set [31], 168 nM; in [32], 78.5 nM; in data set [33], 308 nM; in data set [34], 10000 nM. Besides, the result in [17] was Active. Further, the inhibition result in [23] is “inactive”.
